Screens (PubChem BioAssay)
SENP1 FRET inh: human SENP1 catalytic domain inhibitors, primary screen, biochemical, FRET, uHTS. Sentrin-specific protease 1 (Homo sapiens), Q9P0U3. recombinant SENP1 catalytic domain, CyPet-SUMO1-YPet FRET cleavage. inhibition, % at 10 µM. 360,000 compounds, 0.21% hits. AID 624204, 2012;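 active = inhibition at least 30% at 10 µM, raw YFP signal under a set limit, fluorescence ratio 0.5 to 1.5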;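 also: 0% = enzyme with DMSO and 100% = no enzyme wells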
Target sequence (Q9P0U3 419-644 limits assumed): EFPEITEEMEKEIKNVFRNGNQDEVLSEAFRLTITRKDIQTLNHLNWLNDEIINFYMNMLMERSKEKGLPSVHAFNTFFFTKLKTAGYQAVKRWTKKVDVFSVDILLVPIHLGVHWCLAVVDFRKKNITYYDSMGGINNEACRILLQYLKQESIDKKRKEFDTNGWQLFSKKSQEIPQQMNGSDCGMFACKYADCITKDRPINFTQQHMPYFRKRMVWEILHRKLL
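System: Recombinant human SENP1 catalytic domain, His6-tagged | Incubation: Enzyme reaction for 50 min at room temperature, dark | Medium: Tris pH 8 with BME, BSA, NP40 and catalase | Also added: 25 nM SUMO1 FRET substrate | Compound: 10 µM single point, 0.5% DMSO | Measured by: FRET fluorescence in CFP and YFP emission channels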
SENP6 inh: SENP6 protease inhibitors, primary screen, biochemical, luminescence, uHTS | AID 2599, 2010 | Sentrin-specific protease 6 (Homo sapiens), Q9GZR1 | Recombinant SENP6 catalytic domain, aminoluciferin luminescence | 330,000 compounds, 1.8% hits | inhibition, % at 10 µM;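 active = inhibition above about 50% at the single tested dose, limit read from the data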;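 also: plate controls were DMSO wells with enzyme for no effect and DMSO wells lacking enzyme for full effect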
Platelet DG rel: inhibitors of platelet dense granule secretion, primary screen, cell-based, MLPCN, human platelets; human platelet-rich plasma, SFLLRN dense granule ATP release, luminescence; inhibition, %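 (compounds screened at 7.5 µM in platelet-rich plasma)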; 300,000 compounds, 0.22% hits; AID 1663, 2009;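 active = mean replicate score, as percent of positive control, at or above 50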
SENP8 block-1: human SENP8 protease inhibitors, primary screen, biochemical, fluorescence, Nedd8 protein substrate, uHTS | Sentrin-specific protease 8 (Homo sapiens), Q96LD8 | recombinant SENP8 | inhibition, % at 20 µM | 360,000 compounds, 0.64% hits | AID 602440, 2012; in the data active = inhibition mostly above about 40%, no sharp cut-off; inactive = mostly below about 27%
Target sequence (Q96LD8 whole entry, looked up): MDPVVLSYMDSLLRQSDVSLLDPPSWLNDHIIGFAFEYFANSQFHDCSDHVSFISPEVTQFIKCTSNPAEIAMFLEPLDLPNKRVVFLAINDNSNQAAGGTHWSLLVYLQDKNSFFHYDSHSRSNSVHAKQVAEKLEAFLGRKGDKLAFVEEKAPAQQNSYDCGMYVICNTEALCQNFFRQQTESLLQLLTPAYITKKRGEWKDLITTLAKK
SENP7 block: SENP7 protease inhibitors, primary screen, biochemical, luminescence, uHTS. Sentrin-specific protease 7 (Homo sapiens), Q9BQF6. recombinant SENP7, Z-RLRGG-aminoluciferin luminescence, 40 min. inhibition, % at 5 µM. 330,000 compounds, 1.5% hits;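 active = inhibition above about 50% at the single test dose, limit read from the data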;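 also: plate controls were DMSO with enzyme for no effect and no enzyme buffer wells for full effect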
SENP8 block-2: SENP8 protease inhibitors, primary screen, biochemical, luminescence | 330,000 compounds, 1.2% hits | Sentrin-specific protease 8 (Homo sapiens), Q96LD8 | inhibition, % at 10 µM | AID 2540, 2010 | purified SENP8, Z-RLRGG-aminoluciferin cleavage; in the data active = inhibition above about 50%
SENP1 inh conf: human SENP1 catalytic domain inhibitors, confirmation, biochemical, FRET endpoint, single concentration | shares compounds with SENP1 FRET inh | recombinant SENP1, CyPet-SUMO1-YPet FRET cleavage | inhibition, % at 10 µM | 520 compounds, 34% hits | AID 651678, 2012; in the data active = inhibition mostly above about 35%, no sharp cut-off; inactive = mostly below about 32%;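 also: 0% = enzyme with DMSO and 100% = no enzyme control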
SENP1 kin conf: human SENP1 catalytic domain inhibitors, confirmation, biochemical, kinetic FRET, single concentration | shares compounds with SENP1 FRET inh | recombinant SENP1, CyPet-SUMO1-YPet FRET kinetic cleavage | inhibition, % at 10 µM | 520 compounds, 26% hits | AID 651690, 2012; in the data active = inhibition mostly above about 32%, no sharp cut-off; inactive = mostly below about 29%;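 also: 0% = DMSO with enzyme and 100% = no enzyme substrate only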
Starred values were filed as active, the others as inactive; i = inactive; . = not tested or not shown. In the library only some 2.6% were active in any assay of this set; here they are far more common.

SMILES	SENP1 FRET inh	SENP6 inh	Platelet DG rel	SENP8 block-1	SENP7 block	SENP8 block-2	SENP1 inh conf	SENP1 kin conf
COC(=O)c1ccccc1NC(=O)c1cc2ccccc2o1	0	10	-16	-18	-5	2	.	.
Cc1coc(NC(=O)CSc2nc(-c3ccncc3)cc(C(F)(F)F)c2C#N)n1	66*	-2	1	-110	-5	-2	45*	28*
COc1ccc(C(=O)/C=C/Nc2c(C)n(C)n(-c3ccccc3)c2=O)cc1OC	31*	8	-1	-53	4	5	-1	4
Cc1cc(Oc2ccc(=O)n(C)n2)nc(SCC(N)=O)n1	38*	-16	-4	10	-10	-4	-2	-4
Cc1cc(/C=C(\C#N)c2nc3ccccc3[nH]2)c(C)n1C	-43	-1	-1	-83	0	-5	.	.
CCOCCCNS(=O)(=O)c1ccc(NC(=O)CN2C(=O)c3ccccc3C2=O)cc1	29*	6	2	10	11	1	1	-2
Cc1cnc(=O)[nH]c1SCc1ccccc1F	4	-2	6	17	-14	-20	.	.
Cc1noc(C)c1COc1ccc(CC(=O)NCCc2ccccn2)cc1	-1	-1	1	-2	-4	2	.	.
C/C(=N\NC(=O)COc1ccc2ccccc2c1)c1cccs1	1	-11	10	-1	-9	-7	.	.
Cc1cc(C)c2c(c1)/C(=N\N=c1\sc3ccccc3n1C)C(=O)N2	37*	14	0	33	-13	1	2	4
Cc1ccc(-n2cnc3sc(C)c(C)c3c2=O)cc1	37*	-11	12	32	1	0	-14	1
O=C(N/N=C(\CC(=O)c1cccs1)C(F)(F)F)c1ccncc1	40*	4	15	34	6	5	50*	38*
CCOc1ccccc1N=Nc1c(C)[nH]n(C(N)=S)c1=O	48*	-15	-9	29	-8	-3	14	3
Cc1nc2ccc(NS(=O)(=O)c3c(F)cccc3F)cc2s1	52*	-9	.	-12	9	-9	26	25*
COc1ccc2nc(SCC(=O)Nc3cc(C)on3)c(C#N)cc2c1	48*	-14	3	-64	6	9	-37	13
C[C@@H]1O[C@@H](OC[C@H]2O[C@@H](Oc3cc(O)c4c(=O)cc(-c5ccc(O)c(O)c5)oc4c3)[C@H](O)[C@@H](O)[C@@H]2O)[C@H](O)[C@H](O)[C@H]1O	43*	-5	.	29	5	7	57*	42*
C=C(C)[C@@H]1CC=C(CN2CCC(N3CCC(C(=O)N4CCCC4)CC3)CC2)CC1	-11	-20	11	8	2	3	.	.
CC1=C(C(=O)O)N2C(=O)C(NC(=O)c3nn(C)c(C)c3Cl)C2SC1 (stereo not given)	1	-17	-4	3	1	3	.	.
COC(=O)c1ccccc1NC(=O)Nc1ccc(C(=O)N2CCCC2)cc1	-1	13	-7	14	9	11	.	.
CC1CCCCN1C(=O)Cn1nnc(-c2cccnc2)n1 (stereo not given)	30*	-24	8	-8	-6	-10	34	23
CCOc1cc(S(=O)(=O)N(CC)CC)ccc1Cl	-2	-6	2	9	3	-2	.	.
Cc1c(C=NNC(=O)c2ccc(Br)cc2)c2ccccn2c1C(=O)c1ccncc1	50*	2	.	24	-35	-2	30	18
CCOC(=O)c1cc(-c2ccccc2)sc1NC(=O)c1ccc(OC)c(OC)c1	-5	17	19	-441	4	9	.	.
COC(=O)CSc1nc2cc(C)ccc2cc1C#N	62*	5	2	-14	-4	7	15	22
COc1ccc(C2NC(=O)CS2)cc1OC (stereo not given)	2	-17	-10	23	-6	-5	.	.
SMILES	SENP1 FRET inh	SENP6 inh	Platelet DG rel	SENP8 block-1	SENP7 block	SENP8 block-2	SENP1 inh conf	SENP1 kin conf
CC(NS(=O)(=O)c1ccc2c(c1)oc(=O)n2C)c1ccccc1 (stereo not given)	34*	-3	-25	2	3	2	12	15
Cc1ccc(S(=O)(=O)NNc2nnc(C)c(=O)[nH]2)cc1	1	-2	-4	-1	7	11	.	.
CC(=O)Nc1cc(-c2ccc(N3CCN(C)CC3)cc2)cn2c(-c3ccccc3)cnc12	48*	.	.	-350	.	.	39*	28
COc1ccc(NC(=O)c2cc(S(=O)(=O)N3CCCC3)c[nH]2)cc1	0	-12	-22	11	-5	-4	.	.
COC(=O)c1ccc(S(=O)(=O)NCc2ccc(S(N)(=O)=O)cc2)n1C	-2	4	-3	5	-2	6	.	.
COC(=O)c1ccc(N/N=C/c2cc([N+](=O)[O-])cc(OC)c2O)cc1	49*	34	3	35	17	29	5	-1
COC(=O)/C=c1/s/c(=C(\C#N)C(=O)NCc2ccco2)n(-c2ccc(C)cc2)c1=O	37*	-4	9	3	-1	-5	12	10
CC(=O)N(c1ccccc1C)c1ccccc1C	2	.	.	8	.	.	.	.
CCOC(=O)NC(=O)CSc1nc(C)cc(C(F)(F)F)c1C#N	39*	-10	-2	-3	-7	-2	9	13
COc1cc(Cn2c3ccc(NC(=O)CC(C)C(F)(F)F)cc3c(=O)n2C)ccc1F (stereo not given)	31*	.	.	i	.	.	9	10
CCOc1ccc(-n2ccnc2SCC(=O)Nc2cc(C)on2)cc1	-1	2	-1	12	3	1	.	.
COC(=O)CCc1c(C)c(C(=O)c2ccc(F)cc2)c2ccccn12	-3	-15	3	3	-7	1	.	.
O=c1[nH]c(/C(Cl)=C/c2cc(Cl)ccc2O)nc2cc(Cl)ccc12	59*	-3	-7	-31	-6	-6	89*	73*
O=C(C1=C[C@H](c2ccc3c(c2)OCO3)C[C@H](OCc2ccc(CO)cc2)O1)N1CCCCCCC1	0	1	-6	-8	0	6	.	.
CC(=O)[C@@H]1[C@@H]2C(=O)N(Cc3ccccc3)C(=O)[C@@H]2C2c3ccccc3C=CN21 (stereo not given in full)	-22	23	2	-189	-1	14	.	.
